Measured values: ChEMBL document CHEMBL1124299, “Synthesis and thromboxane A2 antagonist activity of N-benzyltrimetoquinol analogues” (J Med Chem, 1988)

What was measured:
Rattus norvegicus [1] = organism: Rattus norvegicus; assay: Inhibition of U-46,619-induced contraction of Rat thoracic aorta in the presence of indomethacin, at conc 100 uM; type: functional
Procedure, shortened: (§1)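 Rat thoracic aortic strips equilibrated 1 h in Krebs-Henseleit solution containing 3 X 10^-6 M indomethacin; TMQ analogues tested at 100 µM against U46619-induced contraction. Cumulative U46619 concentration-response curves by the van Rossum method. U46619 EC50 read graphically from individual percent response vs log concentration plots and expressed as pD2. Significance level 5% versus control.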

Rattus norvegicus [2] = organism: Rattus norvegicus; assay: Inhibition of U-46,619-induced contraction of Rat thoracic aorta in the presence of indomethacin, KB; type: functional
Rattus norvegicus [3] = organism: Rattus norvegicus; assay: Log of KB that is, inhibition of U-46,619-induced contraction of Rat thoracic aorta in the presence of indomethacin; type: functional
Homo sapiens [4] = organism: Homo sapiens; assay: Inhibition of 0.5-0.7 uM of U-46,619 induced [14C]5-HT secretion; type: functional
Procedure, shortened: (§2)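 Human platelet-rich plasma from medication-free volunteers. Dense-granule secretion measured as release of radioactivity from prelabeled platelets, induced by ADP or U46619. Inhibitors added 1 min before the inducer, which was used at the minimum concentration giving maximal aggregation. Values are IC50s.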

Homo sapiens [5] = organism: Homo sapiens; assay: Inhibition of 0.5-0.7 uM of U-46,619 induced human platelet aggregation; type: functional
Procedure, shortened: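 Human platelet-rich plasma from donors medication-free for at least 10 days. Born turbidometric aggregation, with U46619 at the minimum concentration giving maximal aggregation. Inhibitor added 1 min before U46619. IC50 taken from the change in light-transmittance amplitude at 4 min.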

Rattus norvegicus [6] = organism: Rattus norvegicus; assay: Inhibition of U-46,619-induced contraction of Rat thoracic aorta in the presence of indomethacin (control); type: functional; procedure, shortened: as §1
Rattus norvegicus [7] = organism: Rattus norvegicus; assay: Inhibition of U-46,619-induced contraction of Rat thoracic aorta in the presence of indomethacin control); type: functional; procedure, shortened: as §1
Homo sapiens [8] = organism: Homo sapiens; assay: Inhibition of 0.5-0.7 uM of ADP induced [14C]5-HT secretion; type: functional, organism-based; details: in the assay text read “1.5-1.9 uM” for “0.5-0.7 uM”; procedure, shortened: as §2
Homo sapiens [9] = organism: Homo sapiens; assay: Inhibition of 1.5-1.9 uM of ADP-induced human platelet aggregation; type: functional
Procedure, shortened: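 Platelet-rich plasma from human volunteers free of medication for at least 10 days. Turbidometric (Born) aggregation in a dual-channel aggregometer, with ADP at the minimum concentration giving maximal aggregation. Inhibitor added 1 min before ADP. IC50 derived from the change in light-transmittance amplitude at 6 min. Mean ± SEM of three preparations.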

Rattus norvegicus [10] = organism: Rattus norvegicus; assay: Inhibition against U-46,619-induced contraction of Rat thoracic aorta was determined expressed as pA2; type: functional; details: read-out: pA2 (converted)
Rattus norvegicus [11] = organism: Rattus norvegicus; assay: Inhibition of U-46,619-induced contraction of Rat thoracic aorta in the presence of indomethacin(control); type: functional; procedure, shortened: as §1
Rattus norvegicus [12] = organism: Rattus norvegicus; assay: Inhibition of U-46,619-induced contraction of Rat thoracic aorta in the presence of indomethacin; type: functional; procedure, shortened: as §1
Rattus norvegicus [13] = organism: Rattus norvegicus; assay: Inhibition of U-46,619-induced contraction of Rat thoracic aorta expressed as pKB value of the compound; type: functional

SMILES	IC50 (Homo sapiens [4]) [µM]	IC50 (Homo sapiens [5]) [µM]	IC50 (Homo sapiens [8]) [µM]	IC50 (Homo sapiens [9]) [µM]	pD2 (Rattus norvegicus [1])	Kb (Rattus norvegicus [2]) [µM]	pKB (Rattus norvegicus [3])	pD2 (Rattus norvegicus [6])	pD2 (Rattus norvegicus [7])	Kb (Rattus norvegicus [10]) [µM]	pD2 (Rattus norvegicus [11])	Kb (Rattus norvegicus [12]) [µM]	pKB (Rattus norvegicus [13])
COc1cc(CC2c3cc(O)c(O)cc3CCN2Cc2ccc(Cl)c(Cl)c2)cc(OC)c1OC (stereo not given)	264	257	–	–	8.22	–	–	–	8.12	–	–	–	–
COc1cc(CC2c3cc(O)c(O)cc3CCN2Cc2ccc(Cl)cc2)cc(OC)c1OC (stereo not given)	128	119	–	–	8.09	–	–	8.1	–	–	–	–	–
COc1cc(CC2c3cc(O)c(O)cc3CCN2Cc2ccccc2)cc(OC)c1OC (stereo not given)	66.4	67.4	54.1	67.5	7.86	138	3.86	8.11	–	–	–	–	–
COc1cc(CC2c3cc(O)c(O)cc3CCN2Cc2ccc([N+](=O)[O-])cc2)cc(OC)c1OC (stereo not given)	269	296	289	359	7.84	89.1	4.05	8.21	–	–	–	–	–

Stronger by IC50 (Homo sapiens [4]), values ahead:

IC50 (Homo sapiens [4]) [µM]	IC50 (Homo sapiens [5]) [µM]	IC50 (Homo sapiens [8]) [µM]	IC50 (Homo sapiens [9]) [µM]	SMILES	pD2 (Rattus norvegicus [1])	Kb (Rattus norvegicus [2]) [µM]	pKB (Rattus norvegicus [3])	pD2 (Rattus norvegicus [6])	pD2 (Rattus norvegicus [7])	Kb (Rattus norvegicus [10]) [µM]	pD2 (Rattus norvegicus [11])	Kb (Rattus norvegicus [12]) [µM]	pKB (Rattus norvegicus [13])
56.2	50.2	–	–	COc1ccc(CN2CCc3cc(O)c(O)cc3C2Cc2cc(OC)c(OC)c(OC)c2)cc1 (stereo not given)	7.64	69.2	4.16	8.07	–	–	–	–	–
40.4	55.9	–	–	COc1cc(CC2c3cc(O)c(O)cc3CCN2Cc2ccc(C)cc2)cc(OC)c1OC (stereo not given)	7.58	55	4.26	–	–	30.2	8.05	–	–
27.1	27	29.1	40	COc1cc(CC2c3cc(O)c(O)cc3CCN2Cc2ccc(N)cc2)cc(OC)c1OC (stereo not given)	8.03	162	3.79	8.26	–	–	–	–	–
0.75	0.77	–	–	COc1cc(NCc2ccc3nc(N)nc(N)c3c2C)cc(OC)c1OC [TRIMETREXATE]	6.78	–	–	–	–	–	–	4.26	5.37
